Columns and labels:
RAJI cells = experiment: St. Jude cancer cell line panel, RAJI; type: cell-based; details: Burkitt's lymphoma; confidence intervals in parentheses; NA: not active
In short: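 RAJI Burkitt's lymphoma cells, FAB L3 subtype, served as the panel's single lymphoma line. Screened together with four ALL lines and mouse CPC300 choroid plexus carcinoma cells at St. Jude.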

NALM16 cells = experiment: St. Jude cancer cell line panel, NALM16; type: cell-based, human; details: ALL cell line; confidence intervals in parentheses; NA: not active
In short: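 Human ALL line NALM16, derived from the peripheral blood of a child at relapse in 1977. Carries a near-haploid karyotype. Tested in a St. Jude screening panel alongside three other ALL lines, one lymphoma line and mouse choroid plexus carcinoma CPC300 cells.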

REH cells = experiment: St. Jude cancer cell line panel, REH; type: cell-based, human; details: precursor B-cell ALL; confidence intervals in parentheses; NA: not active
In short: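 REH: patient-derived precursor B-cell ALL line that expresses only wild-type MLL and wild-type AF4. Screened in a St. Jude panel with other ALL lines, a lymphoma line and mouse CPC300 cells.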

EC50 RAJI (RAJI cells): no activity | EC50 NALM16 (NALM16 cells): no activity | EC50 REH (REH cells): no activity
SMILES: CSc1ccc(/C=C2/C(C)=C(CC(=O)NCCN(C)C)c3cc(F)ccc32)cc1 [SSA, sulindac sulfide amide]

Source: article PMC6081960 (Bioorganic & medicinal chemistry letters, 2018)
